Measurements reported in PMC4191586 (Journal of Medicinal Chemistry, 2014).
Entries after “also recorded” stand apart in the source; their conditions may differ. Where two headings read alike, the source gives them in different places.

Tests used:
[1] = system: RT16 CHO cells (express human FRα); conditions: read-out: IC50 FRα RT16; without folic acid; mean (SEM); cited from earlier work
[2] = system: FRα- and PCFT-expressing tumor cells; conditions: up; cited from earlier work
[3] = system: PC43-10 CHO cells (express human RFC); conditions: mean (SEM), previously published, cited from earlier work
[4] = system: PC43-10 CHO cells (express human RFC); experiment: Growth inhibition assay, RFC-expressing PC43-10 CHO cells; type: cell-based, Chinese hamster; conditions: PC43-10, 96 h, read-out: IC50 RFC PC43-10
[5] = target: FRα (Homo sapiens, UniProt P15328); experiment: Competitive [3H]folic acid binding assay, FRα in RT16 cells; conditions: 50 nM [3H]folic acid, folic acid = 1
Procedure, shortened: (§1)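 Cells plated 48 h ahead (~5 × 10^6) were acid-stripped of bound folate (pH 3.5 acetate/NaCl) and washed in ice-cold HEPES saline, pH 7.4. They were then incubated 15 min at 0 °C with 50 nM [3H]folic acid (0.5 Ci/mmol) across a range of unlabeled ligand concentrations. After NaOH lysis, bound label was read as pmol/mg protein.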

[6] = system: KB human nasopharyngeal carcinoma cells (express RFC, FRα, PCFT); experiment: Growth inhibition assay, KB human tumor cells; type: cell-based; conditions: for IC50: Homo sapiens, read-out: IC50 RFC/FRα/PCFT KB
[7] = system: R2/PCFT4 CHO cells (express human PCFT); experiment: Growth inhibition assay, PCFT-expressing R2/PCFT4 CHO cells; type: cell-based, Chinese hamster; conditions: R2/PCFT4, pH 7.2, read-out: IC50 PCFT R2/PCFT4
[8] = system: D4 CHO cells (express human FRβ); experiment: Growth inhibition assay, FRβ-expressing D4 CHO cells; type: cell-based, Chinese hamster; conditions: for IC50: CHO, read-out: IC50 FRβ D4; for IC50 FRβ D4: without folic acid, mean (SEM)
Procedure, shortened: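 D4 cells were seeded at ~2500–5000 per well in folate-free RPMI with 10% dialyzed FBS, 2 nM leucovorin and 2 mM L-glutamine. They were exposed to a range of drug concentrations for up to 96 h, with or without 200 nM folic acid in parallel. Viability was read by CellTiter-Blue fluorescence.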

[9] = target: FRβ (Homo sapiens, UniProt P14207); experiment: Competitive [3H]folic acid binding assay, FRβ in D4 cells; conditions: 50 nM [3H]folic acid, folic acid = 1
Procedure, shortened: as §1

[10] = target: T1, GARFTase (Homo sapiens, UniProt P22102); experiment: In situ GARFTase activity assay in KB cells; type: cell-based; conditions: ratio of in situ GARFTase IC50s vs compound 7
T1 sequence (P22102 1-1010): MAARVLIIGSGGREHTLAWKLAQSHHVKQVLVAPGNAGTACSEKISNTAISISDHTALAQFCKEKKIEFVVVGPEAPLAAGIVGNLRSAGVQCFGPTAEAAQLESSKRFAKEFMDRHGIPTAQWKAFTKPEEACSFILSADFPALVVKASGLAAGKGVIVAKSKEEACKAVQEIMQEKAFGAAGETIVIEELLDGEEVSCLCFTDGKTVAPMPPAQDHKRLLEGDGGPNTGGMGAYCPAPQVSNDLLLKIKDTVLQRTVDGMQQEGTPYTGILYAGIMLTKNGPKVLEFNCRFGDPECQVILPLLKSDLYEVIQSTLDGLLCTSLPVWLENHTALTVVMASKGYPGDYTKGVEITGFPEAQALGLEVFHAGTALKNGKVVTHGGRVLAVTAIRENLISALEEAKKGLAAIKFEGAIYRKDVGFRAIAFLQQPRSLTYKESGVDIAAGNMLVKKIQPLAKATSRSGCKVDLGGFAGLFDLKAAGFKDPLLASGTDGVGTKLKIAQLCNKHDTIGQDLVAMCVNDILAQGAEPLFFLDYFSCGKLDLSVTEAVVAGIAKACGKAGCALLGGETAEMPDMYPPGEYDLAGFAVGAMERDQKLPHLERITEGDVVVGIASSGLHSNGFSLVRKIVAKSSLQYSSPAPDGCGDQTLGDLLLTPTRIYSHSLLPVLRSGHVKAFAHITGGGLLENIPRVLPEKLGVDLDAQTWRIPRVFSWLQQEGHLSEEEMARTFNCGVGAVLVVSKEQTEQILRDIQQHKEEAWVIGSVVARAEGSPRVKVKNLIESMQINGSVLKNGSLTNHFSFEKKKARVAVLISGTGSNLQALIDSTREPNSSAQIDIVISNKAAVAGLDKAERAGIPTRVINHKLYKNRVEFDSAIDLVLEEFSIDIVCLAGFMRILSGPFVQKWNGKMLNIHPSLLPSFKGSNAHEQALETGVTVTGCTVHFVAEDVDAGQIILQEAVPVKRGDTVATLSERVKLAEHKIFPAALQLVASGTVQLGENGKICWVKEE

[11] = system: KB cells; experiment: Nucleoside/AICA protection of growth inhibition in KB cells; type: cell-based, human
Procedure, shortened: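 KB human nasopharyngeal carcinoma cells were grown in complete folate-free RPMI 1640 with 2 nM LCV, with a range of test compound concentrations. Runs had no additions or included 200 nM folic acid, adenosine (60 μM), thymidine (10 μM) or AICA (320 μM). Cell density was read by CellTiter Blue fluorescence and normalized to no-drug cells; experiments were performed in triplicate.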

Sequence of FRβ (P14207 17-255): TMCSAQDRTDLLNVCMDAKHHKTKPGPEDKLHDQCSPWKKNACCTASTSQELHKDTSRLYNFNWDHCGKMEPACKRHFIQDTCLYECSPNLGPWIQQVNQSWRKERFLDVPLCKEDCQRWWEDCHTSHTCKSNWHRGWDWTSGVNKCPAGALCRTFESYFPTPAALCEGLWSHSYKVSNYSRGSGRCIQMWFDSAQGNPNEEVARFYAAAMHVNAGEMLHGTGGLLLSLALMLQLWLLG
Sequence of FRα (P15328 25-257): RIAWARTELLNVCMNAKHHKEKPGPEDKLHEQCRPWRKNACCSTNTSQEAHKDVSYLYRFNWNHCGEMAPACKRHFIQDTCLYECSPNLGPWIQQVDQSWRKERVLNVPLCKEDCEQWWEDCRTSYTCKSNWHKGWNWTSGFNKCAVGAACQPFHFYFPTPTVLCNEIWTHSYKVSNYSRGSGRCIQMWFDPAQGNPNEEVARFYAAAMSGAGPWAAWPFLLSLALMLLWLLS

| Structure (SMILES) | IC50 [1] | increase of cell growth inhibition compared to 8 [2] | IC50 RFC PC43-10 [3] | IC50 ([3]; read-out: IC50 RFC PC43-10) | IC50 [4] | relative binding affinity to FRα (in words) [5] | IC50 [6] | IC50 [7] | IC50 [8] | IC50 FRβ D4 [8] | relative binding affinity to FRβ (in words) [9] | fold less potent than 7 as GARFTase inhibitor in KB cells [10] | effect of AICA on inhibition of KB cell proliferation ([11]; AICA 320 μM) | effect of adenosine on inhibition of KB cell proliferation ([11]; adenosine 60 μM) | effect of thymidine on inhibition of KB cell proliferation ([11]; thymidine 10 μM) | fold reduction of KB potency relative to IC50 of 7 ([6]; KB cells, IC50 9 nM vs 0.26 nM) |
| --- | --- | --- | --- | --- | --- | --- | --- | --- | --- | --- | --- | --- | --- | --- | --- | --- |
| Nc1nc2[nH]c(CCCc3ccc(C(=O)N[C@@H](CCC(=O)O)C(=O)O)s3)cc2c(=O)[nH]1 [Compound 7, (S)-2-({5-[3-(2-Amino-4-oxo-4,7-dihydro-3H-pyrrolo[2,3-d]pyrimidin-6-yl)-propyl]-thiophene-2-carbonyl}-amino)-pentanedioic Acid] | 0.31 nM | ~10 fold | modest inhibition | 101 nM |  |  |  |  |  |  |  |  |  |  |  |  |
| Nc1nc2[nH]c(CCCc3ccc(C(=O)O)s3)cc2c(=O)[nH]1 [Compound 9, 5-[3-(2-Amino-4-oxo-4,7-dihydro-3H-pyrrolo[2,3-d]pyrimidin-6-yl)-propyl]-thiophene-2-carboxylic Acid] |  |  |  |  | > 1000 nM | Substantially reduced | > 1000 nM | > 1000 nM | > 1000 nM | completely inactive | Substantially reduced; also recorded: undetectable binding |  |  |  |  |  |
| Nc1nc2[nH]c(CCCc3ccc(C(=O)N[C@@H](CC(=O)O)C(=O)O)s3)cc2c(=O)[nH]1 [Compound 10, (S)-2-({5-[3-(2-Amino-4-oxo-4,7-dihydro-3H-pyrrolo[2,3-d]pyrimidin-6-yl)-propyl]-thiophene-2-carbonyl}-amino)-butanedioic Acid] |  |  |  |  | > 1000 nM | bound avidly to FRα | > 1000 nM | > 1000 nM |  | substantially reduced activity |  |  |  |  |  |  |
| Nc1nc2[nH]c(CCCc3ccc(C(=O)N[C@@H](CCCC(=O)O)C(=O)O)s3)cc2c(=O)[nH]1 [Compound 11, (S)-2-({5-[3-(2-Amino-4-oxo-4,7-dihydro-3H-pyrrolo[2,3-d]pyrimidin-6-yl)propyl]thiophene-2-carbonyl}-amino)-hexanedioic Acid] |  |  |  |  | > 1000 nM |  |  | > 1000 nM |  |  | somewhat reduced | ~6 fold | abolished the inhibitory effects | abolished the inhibitory effects | had no effect | approximately 35 fold |
| Nc1nc2[nH]c(CCCc3ccc(C(=O)NCCCC(=O)O)s3)cc2c(=O)[nH]1 [Compound 12, 4-({5-[3-(2-Amino-4-oxo-4,7-dihydro-3H-pyrrolo[2,3-d]pyrimidin-6-yl)propyl]thiophene-2-carbonyl}-amino)-butanoic Acid] |  |  |  |  | > 1000 nM | bound avidly to FRα | > 1000 nM | > 1000 nM | > 1000 nM | complete inactivity | somewhat reduced; also recorded: distinctly reduced binding affinities |  |  |  |  |  |
| CCC[C@H](NC(=O)c1ccc(CCCc2cc3c(=O)[nH]c(N)nc3[nH]2)s1)C(=O)O [Compound 13, (S)-2-({5-[3-(2-Amino-4-oxo-4,7-dihydro-3H-pyrrolo[2,3-d]pyrimidin-6-yl)propyl]thiophene-2-carbonyl}-amino)-pentanoic Acid] |  |  |  |  | > 1000 nM | bound avidly to FRα | > 1000 nM | > 1000 nM | > 1000 nM | complete inactivity | somewhat reduced; also recorded: distinctly reduced binding affinities |  |  |  |  |  |
